Experiment [1] has as its target T1, Proteasome Macropain subunit MB1 (Homo sapiens, UniProt P28074).
T1 sequence (P28074 whole entry): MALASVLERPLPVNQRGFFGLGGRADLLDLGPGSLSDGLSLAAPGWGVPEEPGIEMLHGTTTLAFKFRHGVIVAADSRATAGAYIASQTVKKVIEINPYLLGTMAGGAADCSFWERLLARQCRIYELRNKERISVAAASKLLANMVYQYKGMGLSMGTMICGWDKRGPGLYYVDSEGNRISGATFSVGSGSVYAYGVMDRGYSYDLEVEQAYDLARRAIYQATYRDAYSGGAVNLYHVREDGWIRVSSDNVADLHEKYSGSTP
Nature of the experiment: Inhibition of chymotrypsin-like activity of human 20s proteasome beta 5c subunit using suc-WLA-AMC as flurogenic substrate preincubated for 15 mins followed by substrate addition and measured after 1 hr by fluorescence assay. In short, it runs like this: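 Constitutive proteasome isolated from human hepatic cells, added at 40 μg/mL (pre-dilution) in 100 mM Tris-HCl pH 7.5. Compounds came from DMSO diluted in water (10% DMSO solution). Preincubated 15 min at 25 °C, then AMC substrate added (100 µM final) for 1 h at 25 °C. Fluorescence read at 355 nm excitation and 460 nm emission; IC50 from a variable-slope sigmoidal fit.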

In experiment [2] the target is T2, Proteasome subunit beta type-8 (Homo sapiens, UniProt P28062).
T2 sequence (P28062 whole entry): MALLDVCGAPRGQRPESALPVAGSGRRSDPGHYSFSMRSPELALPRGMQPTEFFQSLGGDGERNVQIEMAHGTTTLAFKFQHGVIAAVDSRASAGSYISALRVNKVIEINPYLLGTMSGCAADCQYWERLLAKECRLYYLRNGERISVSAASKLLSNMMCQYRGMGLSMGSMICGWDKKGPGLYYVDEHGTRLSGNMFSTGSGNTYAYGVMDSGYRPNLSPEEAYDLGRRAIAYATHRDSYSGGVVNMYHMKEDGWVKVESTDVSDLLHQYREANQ
Nature of the experiment: Inhibition of human proteasome subunit beta-5i chymotrypsin like activity using SUC-ANW-AMC as flurogenic substrate preincubated for 15 mins followed by substrate addition and measured after 1 hr by fluorescence assay. The gist of the method: (§1)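 Immunoproteasome derived from human PBMC, added at 1 μg/mL (pre-dilution) in 100 mM Tris-HCl pH 7.5. Compounds were diluted to a 10% DMSO solution. After 15 min preincubation at 25 °C, AMC substrate added (100 µM final) and incubated 1 h at 25 °C. Read at ex 355/em 460 nm; IC50 by sigmoidal variable-slope fitting.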

The nature of experiment [3]: Selectivity ratio of IC50 for chymotrypsin-like activity of human 20s proteasome beta 5c subunit to IC50 for human proteasome subunit beta-5i chymotrypsin like activity.
Experiment [4] deals with T3, Proteasome subunit beta type-9 (Homo sapiens, UniProt P28065).
T3 sequence (P28065 whole entry): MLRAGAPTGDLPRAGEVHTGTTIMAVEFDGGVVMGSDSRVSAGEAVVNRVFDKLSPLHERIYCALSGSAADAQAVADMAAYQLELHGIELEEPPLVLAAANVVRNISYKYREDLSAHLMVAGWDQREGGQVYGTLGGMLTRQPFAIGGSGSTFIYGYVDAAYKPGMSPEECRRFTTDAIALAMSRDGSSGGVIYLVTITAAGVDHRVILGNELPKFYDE
Nature of the experiment: Inhibition of human caspase-like activity of 20s proteasome beta 1i subunit using SUC-PAL-AMC as flurogenic substrate preincubated for 15 mins followed by substrate addition and measured after 1 hr by fluorescence assay. In short, it runs like this: as §1

Experiment [5] has as its system MM1.S. Description: Antiproliferative activity against human MM1.S cells assessed as inhibition of cell proliferation after 72 hrs by MTS assay. The format is functional, cell-based. In short, it runs like this: (§2)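 Cells grown in RPMI-1640 with 10% FBS and penicillin/streptomycin at 37 °C, 5% CO2. Seeded per well at 5×10³ (RPMI-8226) or 3×10⁴ (MM.1S), then exposed 72 h to graded compound concentrations or 0.2% DMSO vehicle. MTS/PMS added for 2–4 h; absorbance at 490 nm minus 690 nm. Inhibition = (Acontrol−Asample)/Acontrol; IC50 by sigmoidal variable-slope regression.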
(In general: Formazan colour is commonly taken as a measure of viable cells.)

Experiment [6] addresses T4, Proteasome subunit beta type-10 (Homo sapiens, UniProt P40306).
T4 sequence (P40306 whole entry): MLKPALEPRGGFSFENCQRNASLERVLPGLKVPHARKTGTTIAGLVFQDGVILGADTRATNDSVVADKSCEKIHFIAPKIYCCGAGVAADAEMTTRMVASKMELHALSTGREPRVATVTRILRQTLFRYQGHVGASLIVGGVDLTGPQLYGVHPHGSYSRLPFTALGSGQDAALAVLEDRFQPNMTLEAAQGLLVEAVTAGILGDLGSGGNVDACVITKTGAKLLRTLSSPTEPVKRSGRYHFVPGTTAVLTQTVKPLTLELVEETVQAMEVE
Nature of the experiment: Inhibition of human trypsin-like activity of 20s proteasome beta 2i subunit using SUC-VGR-AMC as flurogenic substrate preincubated for 15 mins followed by substrate addition and measured after 1 hr by fluorescence assay. The gist of the method: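 Immunoproteasome derived from human PBMC, added at 1 μg/mL (pre-dilution) in 100 mM Tris-HCl pH 7.5. Compounds were diluted to a 10% DMSO solution. After 15 min preincubation at 25 °C, AMC substrate added (100 µM final) and incubated 1 h at 25 °C.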

Experiment [7] has as its system RPMI-8226. Nature of the experiment: Antiproliferative activity against human RPMI-8226 cells assessed as inhibition of cell proliferation after 72 hrs by MTS assay. It is filed as functional, cell-based. The conditions noted are these: RPMI-8226, 72 h. The gist of the method:
as §2

Experiment [8] in a line: Inhibition of 20s proteasome beta 5c subunit (unknown origin). Further details: species or system Homo sapiens.

As usually defined, the IC50 is the point on the concentration scale where inhibition reaches its midpoint. Turning to `COc1ccc(C[C@H](NC(=O)[C@@H](C)NC(=O)N2CC[C@@H](OC)C2)C(=O)N[C@@H](Cc2ccccc2)C(=O)[C@@]2(C)CO2)cc1`, the IC50 in experiment [1] was 1480 nM; in experiment [2], 66 nM. Also, in experiment [3], the Ratio IC50 was 22.5.
For the compound `COc1ccc(C[C@H](NC(=O)[C@H](C)NC(=O)N2CCCC2)C(=O)N[C@@H](Cc2ccccc2)C(=O)[C@@]2(C)CO2)cc1`, the IC50 came to 498 nM in experiment [1] and 246 nM in experiment [2]. For the same compound, in experiment [3], the Ratio IC50 worked out at 2.
The like results for `C[C@H](NC(=O)N1CCC(NC(=O)c2nccs2)CC1)C(=O)N[C@@H](Cc1c[nH]c2ccccc12)C(=O)N[C@@H](CC1CCCCC1)C(=O)[C@@]1(C)CO1` were, in that order, 216 nM, 245 nM and 0.9.
Take `C[C@H](NC(=O)N1CCC(NC(=O)c2nccs2)CC1)C(=O)N[C@@H](Cc1c[nH]c2ccccc12)C(=O)N[C@@H](Cc1ccccc1)C(=O)[C@@]1(C)CO1`: the IC50 in experiment [1] is 25.6 nM; in experiment [4], 154 nM; in experiment [2], 21.1 nM; in experiment [5], 110 nM; in experiment [6] it was above 10000 nM; in experiment [7], 110 nM. The Ratio IC50 in experiment [3] was 1.2.
For the compound `COc1ccc(C[C@H](NC(=O)[C@H](C)NC(=O)N2CCC(OC)C2)C(=O)N[C@@H](Cc2ccccc2)C(=O)[C@@]2(C)CO2)cc1` (stereo partly drawn), the IC50 in experiment [1] was 293 nM; in experiment [2], 56.8 nM. In addition, the Ratio IC50 in experiment [3] was found to be 5.2.
The like results for `COc1ccc(C[C@H](NC(=O)[C@@H](C)NC(=O)N2CCC(OC)C2)C(=O)N[C@@H](Cc2ccccc2)C(=O)[C@@]2(C)CO2)cc1` (stereo partly drawn) were, in that order, 1110 nM, 44.5 nM and 24.8.
For the compound `COc1ccc(C[C@H](NC(=O)[C@H](C)NC(=O)N2CCc3ccccc3C2)C(=O)N[C@@H](Cc2ccccc2)C(=O)[C@@]2(C)CO2)cc1`, the IC50 in experiment [1] was 69.7 nM; in experiment [2], 37.8 nM. Moreover, the Ratio IC50 in experiment [3] was found to be 1.8.
The like results for `C[C@@H](NC(=O)N1CCC(NC(=O)c2nccs2)CC1)C(=O)N[C@@H](Cc1c[nH]c2ccccc12)C(=O)N[C@@H](CC1CCCCC1)C(=O)[C@@]1(C)CO1` were, in that order, 1080 nM, 719 nM and 1.5.
For `C[C@@H](NC(=O)N1CCC(NC(=O)c2nccs2)CC1)C(=O)N[C@@H](Cc1c[nH]c2ccccc12)C(=O)N[C@@H](Cc1ccccc1)C(=O)[C@@]1(C)CO1`, the IC50 in experiment [1] is 468 nM; in experiment [2], 323 nM. In addition, the Ratio IC50 in experiment [3] is 1.5.
For `COc1ccc(C[C@H](NC(=O)[C@@H](C)NC(=O)n2c3ccccc3c3ccccc32)C(=O)N[C@@H](Cc2ccccc2)C(=O)[C@@]2(C)CO2)cc1`, in that order: 71.7 nM, 38.2 nM and 1.9.
For `COc1ccc(C[C@H](NC(=O)[C@H](C)NC(=O)n2c3ccccc3c3ccccc32)C(=O)N[C@@H](Cc2ccccc2)C(=O)[C@@]2(C)CO2)cc1`, in that order: 35.5 nM, 61 nM and 0.6.
In the case of `COc1ccc(C[C@H](NC(=O)[C@@H](C)NC(=O)N2CCCC2)C(=O)N[C@@H](Cc2ccccc2)C(=O)[C@@]2(C)CO2)cc1`, the 50% inhibitory concentration (IC50) is 1330 nM in experiment [1] and 62.9 nM in experiment [2]. In addition, the Ratio IC50 in experiment [3] is 21.2.
Turning to `COc1ccc(C[C@H](NC(=O)[C@@H](C)NC(=O)N2CCC[C@@H](OC)C2)C(=O)N[C@@H](Cc2ccccc2)C(=O)[C@@]2(C)CO2)cc1`, the IC50 was 244 nM in experiment [1]; 4270 nM in experiment [4]; 29.9 nM in experiment [2]; 220 nM in experiment [5]; above 10000 nM in experiment [6]; 680 nM in experiment [7]. Further, in experiment [3], the Ratio IC50 was determined as 8.2.
Consider `COc1ccc(C[C@H](NC(=O)[C@@H](C)NC(=O)N2CCC(NC(=O)c3nccs3)CC2)C(=O)N[C@@H](CC2CCCCC2)C(=O)[C@@]2(C)CO2)cc1`, for which the half-maximal inhibitory concentration (IC50) came out at 2710 nM in experiment [1] and 718 nM in experiment [2]. Moreover, the Ratio IC50 in experiment [3] amounted to 3.8.
For `COc1ccc(C[C@H](NC(=O)[C@H](C)NC(=O)CN2CCOCC2)C(=O)N[C@@H](Cc2ccccc2)C(=O)[C@@]2(C)CO2)cc1`, the IC50 was found to be 680 nM in experiment [7] and 422 nM in experiment [8].
As for `COc1ccc(C[C@H](NC(=O)[C@H](C)NC(=O)N2CCC(OC)CC2)C(=O)N[C@@H](Cc2ccccc2)C(=O)[C@@]2(C)CO2)cc1`, the IC50 is 74 nM in experiment [1] and 18.9 nM in experiment [2]. The Ratio IC50 in experiment [3] was determined as 3.9.
The like results for `COc1ccc(C[C@H](NC(=O)[C@H](C)NC(=O)N2CCC(NC(=O)c3nccs3)CC2)C(=O)N[C@@H](CC2CCCCC2)C(=O)[C@@]2(C)CO2)cc1` were, in that order, 245 nM, 129 nM and 1.9.
In the case of `COc1ccc(C[C@H](NC(=O)[C@@H](C)NC(=O)N2CC[C@H](OC)C2)C(=O)N[C@@H](Cc2ccccc2)C(=O)[C@@]2(C)CO2)cc1`, the IC50 in experiment [1] was 606 nM; in experiment [4] it was 5770 nM; in experiment [2] it was 25.1 nM; in experiment [5], 1370 nM; in experiment [6], above 10000 nM; in experiment [7], 1880 nM. For the same compound, in experiment [3], the Ratio IC50 worked out at 24.1.
For the compound `COc1ccc(C[C@H](NC(=O)[C@@H](C)NC(=O)N2CCC(OC)CC2)C(=O)N[C@@H](Cc2ccccc2)C(=O)[C@@]2(C)CO2)cc1`, the IC50 was 647 nM in experiment [1]; above 10000 nM in experiment [4]; 26 nM in experiment [2]; 1790 nM in experiment [5]; above 10000 nM in experiment [6]; 1920 nM in experiment [7]. For the same compound, the Ratio IC50 in experiment [3] was 24.9.
On to `COc1ccc(C[C@H](NC(=O)[C@@H](C)NC(=O)N2CCc3ccccc3C2)C(=O)N[C@@H](Cc2ccccc2)C(=O)[C@@]2(C)CO2)cc1`, for which the figures for the IC50 in experiment [1] and in experiment [2] were 959 nM and 80.7 nM, respectively. In experiment [3], the Ratio IC50 turned out to be 11.9.
For `COc1ccc(C[C@H](NC(=O)[C@@H](C)NC(=O)N2CCC[C@H](OC)C2)C(=O)N[C@@H](Cc2ccccc2)C(=O)[C@@]2(C)CO2)cc1`, in that order: 163 nM, 37.7 nM and 4.3.

These data come from ChEMBL document CHEMBL4837231, “Development of peptide epoxyketones as selective immunoproteasome inhibitors” (Eur J Med Chem, 2021).
